From ChEMBL document CHEMBL1275591, “Cellular pharmacodynamics of the novel biaryloxazolidinone radezolid: studies with infected phagocytic and nonphagocytic cells, using Staphylococcus aureus, Staphylococcus epidermidis, Listeria monocytogenes, and Legionella pneumophila” (Antimicrob Agents Chemother, 2010)
In brackets after ≈: the same amount, converted by molar mass.

How the values were obtained:
Staphylococcus aureus [1] = assay: Antimicrobial activity against linezolid-susceptible Staphylococcus aureus SA238 infected in THP1 cells at pH 7.4 after 24 hrs; assay type: functional, organism-based; settings: SA238, THP-1, 24 h
Staphylococcus aureus [2] = assay: Bacteriostatic activity against linezolid-resistant Staphylococcus aureus SA238L infected in Calu-3 cells after 24 hrs; assay type: functional
Method in brief: (§1)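 Adherent nonphagocytic cells were infected at 5 × 10^7 to 1 × 10^8 bacteria/ml with 2 h phagocytosis. Cells used: Calu-3 bronchial epithelium grown in uncoated flasks, neonatal foreskin keratinocytes on collagen-coated wells, primary human osteoblasts, and primary rat embryo fibroblasts. Antibiotic was then given over a concentration range for 24 h. Cs came from a sigmoidal fit of CFU change.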

Staphylococcus aureus [3] = assay: Antimicrobial activity against linezolid-susceptible Staphylococcus aureus SA040 infected in THP1 cells after 24 hrs; assay type: functional, organism-based; settings: SA040, THP-1, 24 h
Method in brief: (§2)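 Bacteria were phagocytosed by human THP-1 macrophage-like cells, then exposed to a range of drug concentrations for a fixed time: 24 h for S. aureus, S. epidermidis and L. monocytogenes, 48 h for L. pneumophila. Change in CFU versus the initial inoculum was fitted with a sigmoidal curve to give Emin, Emax (relative maximal efficacy), EC50 and static concentration (Cs).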

Staphylococcus aureus [4] = assay: Bacteriostatic activity against linezolid-susceptible Staphylococcus aureus NRS384 infected in THP1 cells after 24 hrs; assay type: functional, THP-1
Method in brief: (§3)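 Human THP-1 myelomonocytic (macrophage-like) cells infected with S. aureus, then exposed 24 h to a range of antibiotic concentrations. CFU change was measured against the initial inoculum. A sigmoidal dose-response curve was fitted to give Emin, Emax and EC50, and the apparent static concentration (Cs) was taken from the fit.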

Staphylococcus aureus [5] = assay: Bacteriostatic activity against linezolid-resistant Staphylococcus aureus SA040L infected in THP1 cells after 24 hrs; assay type: functional, THP-1; method in brief: as §3
Staphylococcus aureus [6] = assay: Bacteriostatic activity against linezolid-susceptible Staphylococcus aureus SA238 infected in THP1 cells at pH 7.4 after 24 hrs; assay type: functional, THP-1
Staphylococcus aureus [7] = assay: Bacteriostatic activity against linezolid-resistant Staphylococcus aureus SA238L infected in human osteoblasts cells after 24 hrs; assay type: functional; method in brief: as §1
Staphylococcus aureus [8] = assay: Bacteriostatic activity against linezolid-susceptible Staphylococcus aureus SA238 infected in THP1 cells after 24 hrs; assay type: functional, THP-1; method in brief: as §3
Staphylococcus aureus [9] = assay: Bacteriostatic activity against linezolid-susceptible Staphylococcus aureus ATCC 25923 infected in THP1 cells after 24 hrs; assay type: functional, THP-1; method in brief: as §3
Staphylococcus aureus [10] = assay: Antimicrobial activity against linezolid-susceptible Staphylococcus aureus NRS384 infected in THP1 cells assessed as log reduction in bacterial count after 24 hrs; assay type: functional, THP-1; method in brief: as §2
Staphylococcus aureus [11] = assay: Bacteriostatic activity against linezolid-susceptible Staphylococcus aureus SA238 infected in human epidermal keratinocytes cells after 24 hrs; assay type: functional; method in brief: as §1
Legionella pneumophila [12] = assay: Antimicrobial activity against Legionella pneumophila ATCC 33153 after 48 hrs; assay type: functional; settings: ATCC 33153, 48 h
Staphylococcus aureus [13] = assay: Antimicrobial activity against hospital acquired methicillin-resistant Staphylococcus aureus ATCC 33591 after 24 hrs; assay type: functional; settings: ATCC 33591, 24 h
Staphylococcus aureus [14] = assay: Bacteriostatic activity against linezolid-susceptible Staphylococcus aureus SA040 infected in THP1 cells after 24 hrs; assay type: functional, THP-1; method in brief: as §3
Staphylococcus aureus [15] = assay: Antimicrobial activity against linezolid-resistant Staphylococcus aureus SA238L infected in human osteoblasts cells assessed as log reduction in bacterial count after 24 hrs; assay type: functional
Method in brief: (§4)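 S. aureus was internalized by adherent nonphagocytic cells: Calu-3, HUVEC, keratinocytes on collagen-coated wells, osteoblasts, or rat embryo fibroblasts. Inoculum was 5 × 10^7 to 1 × 10^8 bacteria/ml with 2 h phagocytosis (HUVEC: 2 × 10^6/ml, 1 h). Cells were then exposed to graded drug concentrations for 24 h. CFU change versus the original inoculum was fitted sigmoidally for Emax and Cs.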

Staphylococcus aureus [16] = assay: Antimicrobial activity against linezolid-resistant Staphylococcus aureus SA238L infected in HUVEC cells assessed as log reduction in bacterial count after 24 hrs; assay type: functional; method in brief: as §4
Staphylococcus aureus [17] = assay: Antimicrobial activity against linezolid-resistant Staphylococcus aureus SA040L infected in THP1 cells assessed as log reduction in bacterial count after 24 hrs; assay type: functional, THP-1; method in brief: as §2
THP-1 = assay: Ratio of drug level for cellular to extracellular region of Staphylococcus aureus infected human THP-1 cells at 4 mg/liter after 2 hrs; assay type: ADME, cell-based; settings: thp-1, 2 h
Method in brief: (§5)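 Cells were exposed to [14C]radezolid for 2 or 24 h. Cell-associated drug in lysates was measured by liquid scintillation counting (detection limit 0.003 mg/liter; linear 0.01–0.78 mg/liter). Content was normalised to cell protein (Lowry). It was converted to apparent cellular concentration at 5 μl per mg protein and expressed relative to the extracellular concentration.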

Legionella pneumophila [18] = assay: Antimicrobial activity against Legionella pneumophila ATCC 33153 infected in THP1 cells after 48hrs; assay type: functional, organism-based; settings: ATCC 33153, THP-1, 48 h; method in brief: as §2
Staphylococcus aureus [19] = assay: Antimicrobial activity against linezolid-susceptible Staphylococcus aureus SA238 infected in THP1 cells after 24 hrs; assay type: functional, organism-based; settings: SA238, THP-1, 24 h; method in brief: as §2
Staphylococcus aureus [20] = assay: Antimicrobial activity against linezolid-susceptible Staphylococcus aureus NRS18 infected in THP1 cells after 24 hrs; assay type: functional, organism-based; settings: NRS18, THP-1, 24 h; method in brief: as §2
Staphylococcus aureus [21] = assay: Antimicrobial activity against Staphylococcus aureus ATCC 25923 assessed as log reduction in bacterial count at 1 mg/L after 5 hrs; assay type: functional
Method in brief: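 Time-course test with S. aureus ATCC 25923, either in Mueller-Hinton broth or after phagocytosis by THP-1 cells. Samples were taken over a 5 h incubation with drug at 1 mg/liter. Read-out was the change in CFU relative to the initial inoculum, reported as means.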

[22] = Ratio of drug level for cellular to extracellular region of Staphylococcus aureus infected human Calu3 cells at 4 mg/liter after 24 hrs; assay type: ADME, cell-based; settings: calu-3, 24 h; method in brief: as §5
Staphylococcus aureus [23] = assay: Bacteriostatic activity against Staphylococcus aureus infected in THP1 cells after 24 hrs; assay type: functional, THP-1; method in brief: as §2
Staphylococcus aureus [24] = assay: Antimicrobial activity against linezolid-susceptible Staphylococcus aureus NRS384 infected in THP1 cells after 24 hrs; assay type: functional, organism-based; settings: NRS384, THP-1, 24 h; method in brief: as §2
Staphylococcus aureus [25] = assay: Bacteriostatic activity against linezolid-resistant Staphylococcus aureus SA238L infected in HUVEC cells after 24 hrs; assay type: functional
Method in brief: (§6)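 HUVEC were grown in endothelial growth medium on gelatin-treated flasks. They were infected with 2 × 10^6 bacteria/ml for 1 h phagocytosis, then exposed 24 h to graded antibiotic concentrations. CFU change from the initial inoculum was fitted to a sigmoidal curve to obtain the static concentration (Cs).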

Staphylococcus aureus [26] = assay: Bacteriostatic activity against linezolid-susceptible Staphylococcus aureus SA238 infected in HUVEC cells after 24 hrs; assay type: functional; method in brief: as §6
Staphylococcus aureus [27] = assay: Antimicrobial activity against linezolid-resistant Staphylococcus aureus SA040L infected in THP1 cells after 24 hrs; assay type: functional, organism-based; settings: THP-1, 24 h; method in brief: as §2
[28] = Ratio of drug level for cellular to extracellular region of Staphylococcus aureus infected human keratinocyte at 4 mg/liter after 2 hrs; assay type: ADME, cell-based; method in brief: as §5
Staphylococcus aureus [29] = assay: Antimicrobial activity against linezolid-susceptible Staphylococcus aureus SA238 infected in human osteoblasts cells assessed as log reduction in bacterial count after 24 hrs; assay type: functional; method in brief: as §4
Staphylococcus aureus [30] = assay: Antimicrobial activity against linezolid-susceptible Staphylococcus aureus SA238 infected in HUVEC cells assessed as log reduction in bacterial count after 24 hrs; assay type: functional; method in brief: as §4
Staphylococcus aureus [31] = assay: Antimicrobial activity against linezolid-resistant Staphylococcus aureus SA238L infected in THP1 cells after 24 hrs; assay type: functional, organism-based; settings: THP-1, 24 h; method in brief: as §2
Staphylococcus aureus [32] = assay: Antimicrobial activity against linezolid-resistant Staphylococcus aureus SA238L infected in THP1 cells assessed as log reduction in bacterial count after 24 hrs; assay type: functional, THP-1; method in brief: as §2
Staphylococcus aureus [33] = assay: Bacteriostatic activity against linezolid-resistant Staphylococcus aureus SA238L infected in human epidermal keratinocytes cells after 24 hrs; assay type: functional; method in brief: as §1

CC(=O)NC[C@H]1CN(c2ccc(-c3ccc(CNCc4cnn[nH]4)cc3)c(F)c2)C(=O)O1 [RADEZOLID]
EC50 (Staphylococcus aureus [1]): 0.31 µg/mL (≈ 0.707 µM) | Activity (Staphylococcus aureus [2]): 0.6 mg/L | EC50 (Staphylococcus aureus [3]): 0.09 µg/mL (≈ 0.205 µM) | Activity (Staphylococcus aureus [4]): 0.32 mg/L | Activity (Staphylococcus aureus [5]): 0.56 mg/L | Activity (Staphylococcus aureus [6]): 1.04 mg/L | Activity (Staphylococcus aureus [7]): 0.6 mg/L | Activity (Staphylococcus aureus [8]): 0.56 mg/L | Activity (Staphylococcus aureus [9]): 0.91 mg/L | log10cfu (Staphylococcus aureus [10]): -0.61 | Activity (Staphylococcus aureus [11]): 0.6 mg/L | MIC (Legionella pneumophila [12]): 0.5 µg/mL (≈ 1.14 µM) | MIC (Staphylococcus aureus [13]): 0.5 µg/mL (≈ 1.14 µM) | Activity (Staphylococcus aureus [14]): 0.21 mg/L | log10cfu (Staphylococcus aureus [15]): 0.6 | log10cfu (Staphylococcus aureus [16]): 0.6 | log10cfu (Staphylococcus aureus [17]): -0.66 | Ratio (THP-1): 9.3 | EC50 (Legionella pneumophila [18]): 0.47 µg/mL (≈ 1.07 µM) | EC50 (Staphylococcus aureus [19]): 0.16 µg/mL (≈ 0.365 µM) | EC50 (Staphylococcus aureus [20]): 0.09 µg/mL (≈ 0.205 µM) | log10cfu (Staphylococcus aureus [21]): 2 | Ratio [22]: 8.3 | Activity (Staphylococcus aureus [23]): 0.91 mg/L | EC50 (Staphylococcus aureus [24]): 0.07 µg/mL (≈ 0.16 µM) | Activity (Staphylococcus aureus [25]): 0.6 mg/L | Activity (Staphylococcus aureus [26]): 0.6 mg/L | EC50 (Staphylococcus aureus [27]): 0.14 µg/mL (≈ 0.319 µM) | Ratio [28]: 12.6 | log10cfu (Staphylococcus aureus [29]): 0.6 | log10cfu (Staphylococcus aureus [30]): 0.6 | EC50 (Staphylococcus aureus [31]): 0.29 µg/mL (≈ 0.661 µM) | log10cfu (Staphylococcus aureus [32]): -0.77 | Activity (Staphylococcus aureus [33]): 0.6 mg/L
